Screening data from PubChem.
Sampled rows, rich in hits. Any-hit rate of the full collection: about 2.3%.
ATG4B inhibitor: ATG4B (human) cysteine protease inhibition; AID 504462; Q9Y4P1; ATG4B cleavage of LC3-PLA2, NBD-HPC fluorescence, 1 h; inhibition, % at 8.33 µM; 340,000 compounds, 0.51% hits; in the data active = inhibition above about 40%
Target sequence (Q9Y4P1 whole entry, looked up): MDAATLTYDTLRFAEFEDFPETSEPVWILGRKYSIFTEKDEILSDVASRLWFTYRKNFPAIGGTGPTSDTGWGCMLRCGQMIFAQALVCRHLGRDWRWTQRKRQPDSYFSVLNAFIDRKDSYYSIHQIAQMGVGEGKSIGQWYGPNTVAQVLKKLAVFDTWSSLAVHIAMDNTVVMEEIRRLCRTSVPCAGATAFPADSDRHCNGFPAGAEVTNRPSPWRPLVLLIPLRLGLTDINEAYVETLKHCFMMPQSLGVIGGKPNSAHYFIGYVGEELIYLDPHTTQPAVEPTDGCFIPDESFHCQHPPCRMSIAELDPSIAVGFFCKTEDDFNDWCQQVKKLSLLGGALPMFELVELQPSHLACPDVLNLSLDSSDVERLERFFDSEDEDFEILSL
SR-BI DiI-HDL act: SR-BI HDL lipid transfer activation; 320,000 compounds, 0.096% hits; activation, % at 12.5 µM; CHO ldlA[mSR-BI] cells, DiI-HDL uptake fluorescence, 3 h; 100 = double the neutral-control signal; AID 504775;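 active = mean replicate activation of at least 60% and every replicate at or above 60%; inconclusive = mean or all-replicate condition met, but not both; inactive = mean below 60% and not all replicates reaching 60%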;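 also: 0% = median plate neutral-control signal and 100% = twice that signal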
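Assay system: LDL receptor-deficient CHO ldlA cells overexpressing murine SR-BI / Medium: BSA-supplemented, HEPES-buffered Ham's F12, pH 7.4 / Probe or stimulus: DiI-labelled HDL at 10 µg/mL final / Timing: compound with DiI-HDL co-incubation, 3 h at 37 °C / Technique: bottom-read cell fluorescence after medium removal, ex 550/em 595 nm / Measure: HDL uptake via cellular fluorescence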
CAL PDZ FP-1: blocks peptide binding to human CAL PDZ domain | Q9HD26 | purified CAL PDZ, TMR-peptide fluorescence polarization, 1 h | inhibition, % at 20 µM | 330,000 compounds, 0.02% hits | AID 504414;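 active = highest replicate inhibition of at least 40%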;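 also: plate controls were DMSO neutral control wells for no effect and unlabeled competitor peptide control wells for full effect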
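System: tagged CAL PDZ domain. Schedule: 1 h room-temperature incubation prior to read. Signal: fluorescence polarization (mP). Measure: percent inhibition from loss of millipolarization.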
CAL PDZ FP-2: blocks peptide binding to the human CAL PDZ domain | Q9HD26 | purified CAL PDZ, TMR-peptide fluorescence polarization, 1 h | inhibition, % at 24.9 µM | 300,000 compounds, 0.92% hits | AID 602252;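 active = mean inhibition of at least 30% with at least half of replicates also reaching 30%; inconclusive = no clear call, values can overlap the other calls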;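 also: 0% = DMSO neutral control and 100% = excess unlabeled competitor peptide PRC23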
SR-BI DiI inh: inhibitors of mouse SR-BI mediated HDL lipid uptake; ldlA[mSR-BI] CHO cells, DiI-HDL uptake fluorescence, 3 h; inhibition, % at 12.5 µM; 320,000 compounds, 0.96% hits; AID 488896;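 active = mean replicate inhibition of at least 70% and a set share of replicates each scoring 70 or more; inconclusive = meets just one of the two criteria; inactive = fails both criteria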;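 also: 0% = median of neutral control wells and 100% = median of positive control wells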
* marks the source's active call; other numbers are inactive results; ? = inconclusive; · = not tested or not shown.

SMILES | ATG4B inhibitor | SR-BI DiI-HDL act | CAL PDZ FP-1 | CAL PDZ FP-2 | SR-BI DiI inh
Cc1ccc(N2CCN(C(=S)c3ccc(N(C)C)cc3)CC2)cc1 | -2 | 26 | -1 | -3 | -26
CCCCn1nc(NC(=O)c2cccs2)c2cc3cc(OC)ccc3nc21 | 4 | -82 | 1 | -2 | 82*
CN(c1ccc(C(=O)N2CCN(Cc3ccccc3)CC2)cc1)S(=O)(=O)c1ccc(Cl)cc1 | 4 | -79 | -3 | -5 | 79*
Cc1ccc(NC(=O)Nc2cccc(C)n2)cc1 | 1 | 4 | -2 | -11 | -4
Cc1ccc(-c2nn3c(C)nnc3s2)cc1NC(=O)c1ccc(-c2cccc(Cl)c2)o1 | -7 | -73 | 0 | 0 | 73*
Cc1ccc(NC(=O)C2CC(=O)N(CCc3ccccc3)C2)cc1Cl (stereo not given) | -35 | · | -3 | 80* | 3
CC1CCC(NC(=O)Cn2c(=O)oc3ccccc32)CC1 (stereo not given) | 4 | 3 | -2 | 1 | -3
Cc1ccc(C(=O)N(C)Cc2ccc(N3CCOCC3)cc2)cc1S(=O)(=O)NCc1ccccc1 | -24 | -35 | -1 | -5 | 35
COc1ccc(C(=O)NCC(=O)OCC(=O)NCc2ccco2)cc1 | -5 | 19 | 0 | 43* | -19
Cc1nc(N)[nH]c(=O)c1CC(=O)OCCCl | 0 | -5 | 0 | 56* | 5
COc1cccc(/C=N/Nc2ccccc2C(=O)O)c1O | -1 | 23 | 0 | 81* | -23
O=C(NCCCNC(=O)c1c(Cl)cccc1Cl)c1c(Cl)cccc1Cl | 4 | 2 | -1 | 6 | -2
COCCN(C(=O)COC(=O)CCCc1c[nH]c2ccccc12)c1c(N)n(Cc2ccccc2)c(=O)[nH]c1=O | -4 | -15 | -1 | -3 | 15
COc1cccc2c1O/C(=N\O)C(C(=O)Nc1cccc(Br)c1)C2 (stereo not given) | -11 | -58 | -1 | -7 | 58
Cc1cc(C)c(S(=O)(=O)N2CCN(c3ccccn3)CC2)c(C)c1 | 9 | -2 | 0 | · | 2
CCc1nnc(NC(=O)CN2CCN(c3ccccc3F)CC2)s1 | -6 | 6 | 0 | 41* | -6
O=C(COC(=O)c1cnccn1)NC1CCCc2ccccc21 (stereo not given) | -8 | -12 | -1 | -1 | 12
COc1ccccc1NC(=O)C/C(N)=N/OCC(=O)Nc1cccc(Cl)c1 | -11 | -14 | 0 | -2 | 14
CCN(C(=O)COc1ccccc1)C1CCCCC1 | 3 | 6 | -1 | -2 | -6
CCCOc1cccc(C(=O)NC(=S)Nc2cccc(NC(=O)c3ccccc3Cl)c2)c1 | -1 | -81 | 0 | 7 | 81*
CCOC(=O)CSc1nnc(CNC(=O)c2cccc(C)c2)n1C | 0 | 38 | 4 | 76* | -38
O=[N+]([O-])c1cccc(/C=N/Nc2nc(N3CCOCC3)nc(N3CCOCC3)n2)c1 | -13 | -22 | -1 | 2 | 22
COc1ccc(C2=NN(C(=O)c3ccncc3)C(c3ccccc3O)C2)cc1 (stereo not given) | -8 | -21 | -3 | -3 | 21
COc1cc(C(=O)c2ccccc2C(=O)O)c(OC)c2c1CCCC2 | 4 | 10 | -1 | 1 | -10
O=C(Nc1ccccc1)c1sc2cc(C(F)(F)F)cnc2c1-c1cccs1 | 5 | -71 | -1 | · | 71*
SMILES | ATG4B inhibitor | SR-BI DiI-HDL act | CAL PDZ FP-1 | CAL PDZ FP-2 | SR-BI DiI inh
COc1ccc(OC)c(-n2c(-c3cccc(C)c3)n[nH]c2=S)c1 | -1 | 32 | -2 | 1 | -32
O=C(Nc1cc(S(=O)(=O)Nc2ccc(Cl)cc2)ccc1O)c1ccc(S(=O)(=O)N2CCCCCC2)cc1 | 18 | -6 | 0 | -21 | 6
O=C(CCN1CCN(c2ccccc2)CC1)NNC(=S)Nc1ccccc1Cl | -9 | 3 | -1 | 41* | -3
COCCCNc1nc(SCc2ccccc2)nc2sc3c(c12)CCC3 | 23 | · | -3 | 0 | ·
C=CCC[C@@H](Cc1ccc(F)cc1)C(=O)OC[C@@H](NC(=O)[C@@H](CC=C)CC(=O)N(CCO)Cc1ccccc1)c1ccccc1 | 25 | -1 | 0 | -1 | 1
COc1cccc(/C=N/NC(=O)c2nc(-c3ccccc3)cc(-c3ccccc3)n2)c1O | 14 | -106 | -3 | -8 | 106*
COc1ccc(-c2oc3ccc(-c4ccc(OC)nc4)cc3c2C#CC2(O)CCCCC2)cc1 | 0 | -85 | -3 | -2 | 85*
O=C(COc1ccc(Cl)cc1Cl)N1CCCN(C(=O)COc2ccc(Cl)cc2Cl)CC1 | -24 | -85 | · | 0 | 85*
CC1CCC(NC(=O)c2ccc3c(c2)S(=O)(=O)c2ccccc2C3=O)CC1 (stereo not given) | 4 | -14 | 43* | 4 | 14
COc1ccccc1C(c1nnnn1C(C)C)N1CCN(C(=O)c2ccco2)CC1 (stereo not given) | -6 | · | -2 | -1 | ·
O=C1NC2(CCCC2)Oc2ccccc21 | -10 | 5 | 0 | 3 | -5
NC(=O)c1c(NC(=O)c2ccc(N3C(=O)CCC3=O)cc2)sc2c1CCCC2 | -2 | -75 | 0 | -6 | 75*
Cc1ccc(C(=O)Nc2ccc(C(=O)N/N=C/c3ccccn3)cc2)cc1 | -4 | -76 | -2 | -4 | 76*
Cc1ccc(N(Cc2cc3ccc(C)cc3[nH]c2=O)S(=O)(=O)c2ccccc2)cc1 | -3 | -7 | -1 | 1 | 7
CCCOc1cccc(-c2cc(C(=O)N/N=C/c3ccccn3)c3ccccc3n2)c1 | -8 | -52 | -1 | -1 | 52
CCOc1c(Cl)cc(CNc2ccc(S(N)(=O)=O)cc2)cc1OC | -6 | -23 | 0 | -4 | 23
COc1ccc(Nc2ncc(C(=O)N3CCC(C(N)=O)CC3)c3ccccc23)cc1 | -12 | -2 | -1 | 71* | 2
CN(CCCC1CCCC1)C(=O)CC1C(=O)NCCN1Cc1ccc(F)cc1 (stereo not given) | 7 | 1 | -2 | 41* | -1
CCOc1cc(C(=O)N2CCC(CC3CC(c4cccc(Br)c4)=NO3)(C(=O)NCC3CCCCC3)CC2)cc(OCC)c1OCC (stereo not given) | 0 | -74 | 0 | -1 | 74*
C=CCNCCOCCOc1ccc(C)cc1Br | 4 | 10 | -1 | 32* | -10
CSc1cccc(NC(=O)CCn2c(=O)c3cccn3c3cccnc32)c1 | 10 | -77 | -3 | 0 | 77*
COc1ccc(C(=O)NCc2nnc(SCC(=O)NCc3ccco3)o2)cc1 | -16 | 1 | -1 | 88* | -1
COC(=O)c1sc(-c2ccc(Cl)cc2)cc1NC(=O)/C=C/C(=O)O | 5 | 11 | -2 | · | -11
Cn1/c(=N/NC(=O)c2ccccc2F)sc2ccccc21 | -1 | -1 | 0 | -1 | 1
Cc1cccc(NC(=S)NNc2cccc(Cl)c2)c1 | -11 | · | -2 | -2 | ·
